Assay results reported in ChEMBL document CHEMBL1123779, “Modifications of primaquine as antimalarials. 4. 5-Alkoxy derivatives of primaquine” (J Med Chem, 1987).

Columns and labels:
Plasmodium berghei [1] = assay: Suppressive blood schizonticidal antimalarial activity evaluated in the trophozoite-induced Plasmodium berghei infection in mice (Mus musculus) at a dose 640 mg/kg given as number of toxic deaths; format: toxicity, organism-based; set-up: dose 640 mg/kg; settings: in vivo
Procedure, shortened: (§1)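 Rane Laboratory mouse test with blood-induced P. berghei infection, five mice per group. Toxic deaths are deaths occurring before the 6th day postinfection.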

Mus musculus [2] = assay: Suppressive blood schizonticidal antimalarial activity evaluated in the trophozoite-induced Plasmodium berghei infection in mice (Mus musculus) at a dose 160 mg/kg given as no. of cures; format: functional
Procedure, shortened: (§2)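 Run at the Rane Laboratory with blood-induced P. berghei infections in mice, five animals per group. A cure is a mouse surviving to 60 days postinfection. Deaths before day 6 are recorded separately as toxic deaths. Activity is scored from the increase in mean survival time over untreated controls, and counts as active when treated MST is more than twice control MST.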

Mus musculus [3] = assay: Suppressive blood schizonticidal antimalarial activity evaluated in the trophozoite-induced Plasmodium berghei infection in mice (Mus musculus) at a dose 80 mg/kg; format: functional; set-up: unit not given beside the values
Procedure, shortened: (§3)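 Run at the Rane Laboratory in mice infected with blood-induced P. berghei, five animals per group. Activity is the increase in mean survival time over untreated infected controls. A compound counts as active when treated-group MST is more than twice the control MST. Cures are mice surviving at 60 days postinfection.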

Plasmodium cynomolgi [4] = assay: Cures in Plasmodium cynomolgi infected Rhesus monkeys (Macaca mulatta) on 1 mg/kg/day after 7 days; cured 2 of 2; format: functional
Mus musculus [5] = assay: Suppressive blood schizonticidal antimalarial activity evaluated in the trophozoite-induced Plasmodium berghei infection in mice (Mus musculus) at a dose 40 mg/kg; format: functional; set-up: unit not given beside the values; procedure, shortened: as §3
Mus musculus [6] = assay: Suppressive blood schizonticidal antimalarial activity evaluated in the trophozoite-induced Plasmodium berghei infection in mice (Mus musculus) at a dose 320 mg/kg given as no. of toxic deaths; format: functional; procedure, shortened: as §1
Plasmodium cynomolgi [7] = assay: Cures in Plasmodium cynomolgi infected Rhesus monkeys (Macaca mulatta) on 0.316 mg/kg/day after 7 days; cured 0 of 3; format: functional
Plasmodium cynomolgi [8] = assay: Cures in Plasmodium cynomolgi infected Rhesus monkeys (Macaca mulatta) on 0.1 mg/kg/day after 7 days; cured 1 of 2; format: functional
Plasmodium berghei [9] = assay: Blood schizonticidal antimalarial activity in the trophozoite-induced Plasmodium berghei infection in mice (Mus musculus) at 20 mg/kg; format: functional; set-up: unit not given beside the values; procedure, shortened: as §3
Mus musculus [10] = assay: Suppressive blood schizonticidal antimalarial activity evaluated in the trophozoite-induced Plasmodium berghei infection in mice (Mus musculus) at a dose 10 mg/kg; format: functional; procedure, shortened: as §3
Mus musculus [11] = assay: Suppressive blood schizonticidal antimalarial activity evaluated in the trophozoite-induced Plasmodium berghei infection in mice (Mus musculus) at a dose 160 mg/kg given as no. of toxic deaths; format: functional; procedure, shortened: as §1
Plasmodium cynomolgi [12] = assay: Radical curative antimalarial activity against Plasmodium cynomolgi in Rhesus monkeys (Macaca mulatta) at 1 mg/kg/day over 7 days; cured 1 of 2; format: functional
Plasmodium cynomolgi [13] = assay: Cures in Plasmodium cynomolgi infected Rhesus monkeys (Macaca mulatta) on 0.1 mg/kg/day after 7 days (x7); cured 0 of 2; format: functional
Plasmodium cynomolgi [14] = assay: Cures in Plasmodium cynomolgi infected Rhesus monkeys (Macaca mulatta) on 0.316 mg/kg/day after 7 days; cured 0 of 2; format: functional
Mus musculus [15] = assay: Suppressive blood schizonticidal antimalarial activity evaluated in the trophozoite-induced Plasmodium berghei infection in mice (Mus musculus) at a dose 5 mg/kg given as no. of cures; format: functional; procedure, shortened: as §2
Mus musculus [16] = assay: Suppressive blood schizonticidal antimalarial activity evaluated in the trophozoite-induced Plasmodium berghei infection in mice (Mus musculus) at a dose 2.5 mg/kg; format: functional; procedure, shortened: as §3
Plasmodium cynomolgi [17] = assay: Cures in Plasmodium cynomolgi infected Rhesus monkeys (Macaca mulatta) on 0.316 mg/kg/day after 7 days; cures 2 of 2; format: functional
Mus musculus [18] = assay: Suppressive blood schizonticidal antimalarial activity evaluated in the trophozoite-induced Plasmodium berghei infection in mice (Mus musculus) at a dose 40 mg/kg given as number of toxic deaths; format: ADME, organism-based; set-up: dose 40 mg/kg; settings: in vivo; procedure, shortened: as §1
Mus musculus [19] = assay: Suppressive blood schizonticidal antimalarial activity evaluated in the trophozoite-induced Plasmodium berghei infection in mice (Mus musculus) at a dose 20 mg/kg given as no. of cures; format: functional; procedure, shortened: as §2
Mus musculus [20] = assay: Suppressive blood schizonticidal antimalarial activity evaluated in the trophozoite-induced Plasmodium berghei infection in mice (Mus musculus) at a dose 10 mg/kg given as no. of cures; format: functional; procedure, shortened: as §2
Plasmodium cynomolgi [21] = assay: Cures in Plasmodium cynomolgi infected Rhesus monkeys (Macaca mulatta) on 1 mg/kg/day after 7 days; cured 1 of 1; format: functional
Mus musculus [22] = assay: Suppressive blood schizonticidal antimalarial activity evaluated in the trophozoite-induced Plasmodium berghei infection in mice (Mus musculus) at a dose 80 mg/kg given as no. of cures; format: functional; procedure, shortened: as §2
Plasmodium cynomolgi [23] = assay: Cures in Plasmodium cynomolgi infected Rhesus monkeys (Macaca mulatta) on 10.0 mg/kg/day after 7 days; format: functional, organism-based
Plasmodium cynomolgi [24] = assay: Radical curative antimalarial activity against Plasmodium cynomolgi in Rhesus monkeys (Macaca mulatta) at 1 mg/kg/day over 7 days; cured 4 of 4; format: functional
Plasmodium berghei [25] = assay: Blood schizonticidal activity in trophozoite-induced Plasmodium berghei infected mice (Mus musculus) at 40 mg/kg; numbers cured; format: functional; procedure, shortened: as §2
Mus musculus [26] = assay: Suppressive blood schizonticidal antimalarial activity evaluated in the trophozoite-induced Plasmodium berghei infection in mice (Mus musculus) at a dose 80 mg/kg given as no. of toxic deaths; format: functional; procedure, shortened: as §1
Mus musculus [27] = assay: Suppressive blood schizonticidal antimalarial activity evaluated in the trophozoite-induced Plasmodium berghei infection in mice (Mus musculus) at a dose 5 mg/kg; format: functional; set-up: unit not given beside the values; procedure, shortened: as §3
Plasmodium cynomolgi [28] = assay: Cures in Plasmodium cynomolgi infected Rhesus monkeys (Macaca mulatta) on 0.1 mg/kg/day after 7 days; cured 1 of 3; format: functional
Plasmodium cynomolgi [29] = assay: Cures in Plasmodium cynomolgi infected Rhesus monkeys (Macaca mulatta) on 0.316 mg/kg/day after 7 days; cured 1 of 1; format: functional
Plasmodium cynomolgi [30] = assay: Cures in Plasmodium cynomolgi infected Rhesus monkeys (Macaca mulatta) on 1 mg/kg/day after 7 days; cured 0 of 1; format: functional
Plasmodium cynomolgi [31] = assay: Cures in Plasmodium cynomolgi infected Rhesus monkeys (Macaca mulatta) on 0.316 mg/kg/day after 7 days; cured 2 of 4; format: functional
Plasmodium cynomolgi [32] = assay: Cures in Plasmodium cynomolgi infected Rhesus monkeys (Macaca mulatta) on 0.316 mg/kg/day after 7 days; cured 0 of 1; format: functional
Plasmodium cynomolgi [33] = assay: Cures in Plasmodium cynomolgi infected Rhesus monkeys (Macaca mulatta) on 0.125 mg/kg/day dose; format: functional
Plasmodium cynomolgi [34] = assay: Cures in Plasmodium cynomolgi infected Rhesus monkeys (Macaca mulatta) on 0.25 mg/kg/day dose; format: functional
Plasmodium cynomolgi [35] = assay: Cures in Plasmodium cynomolgi infected Rhesus monkeys (Macaca mulatta) on 0.5 mg/kg/day; format: functional
Plasmodium cynomolgi [36] = assay: Cures in Plasmodium cynomolgi infected Rhesus monkeys (Macaca mulatta) on 10.0 mg/kg/day after 7 days; cured 1 of 1; format: functional
Mus musculus [37] = assay: Suppressive blood schizonticidal antimalarial activity evaluated in the trophozoite-induced Plasmodium berghei infection in mice (Mus musculus) at a dose 320 mg/kg; format: functional; procedure, shortened: as §3
Plasmodium cynomolgi [38] = assay: Cures in Plasmodium cynomolgi infected Rhesus monkeys (Macaca mulatta) on 1 mg/kg/day after 7 days; cured 3 of 3; format: functional
Mus musculus [39] = assay: Suppressive blood schizonticidal antimalarial activity evaluated in the trophozoite-induced Plasmodium berghei infection in mice (Mus musculus) at a dose 320 mg/kg given as number of cures; format: functional; procedure, shortened: as §2
Plasmodium cynomolgi [40] = assay: Cures in Plasmodium cynomolgi infected Rhesus monkeys (Macaca mulatta) on 3.16 mg/kg/day after 7 days; cured 0 of 1; format: functional
Mus musculus [41] = assay: Suppressive blood schizonticidal antimalarial activity evaluated in the trophozoite-induced Plasmodium berghei infection in mice (Mus musculus) at a dose 640 mg/kg given as no. of cures; format: functional; procedure, shortened: as §2

SMILES	Toxic deaths (Plasmodium berghei [1])	Cures (Mus musculus [2])	Delta MST (Mus musculus [3])	Delta MST (Mus musculus [5])	Toxic deaths (Mus musculus [6])	Delta MST (Plasmodium berghei [9])	Delta MST (Mus musculus [10])	Toxic deaths (Mus musculus [11])	Cures/no. of animals (Plasmodium cynomolgi [13])	Delta MST (Mus musculus [16])	Cures (Mus musculus [19])	Cures (Mus musculus [20])	Cures (Plasmodium berghei [25])	further results
COc1cc(NC(C)CCCN)c2nccc(C)c2c1OCCCCCCCCOc1ccccc1 (stereo unspecified)	1	3	4.4	9.4	2	3	0.6							Cures/no. of animals (Plasmodium cynomolgi [4]): 2; Cures/no. of animals (Plasmodium cynomolgi [7]): 0; Cures/no. of animals (Plasmodium cynomolgi [8]): 1
COc1cc(NC(C)CCCN)c2ncccc2c1 (stereo unspecified) [PRIMAQUINE]	5		9.4	5	5	4		2	0					Cures/no. of animals (Plasmodium cynomolgi [12]): 1; Cures/no. of animals (Plasmodium cynomolgi [14]): 0
CCCOc1c(OC)cc(NC(C)CCCN)c2nccc(C)c12 (stereo unspecified)	5							5	0	6	3	1		Cures (Mus musculus [15]): 1; Cures/no. of animals (Plasmodium cynomolgi [17]): 2; Toxic deaths (Mus musculus [18]): 3; Cures/no. of animals (Plasmodium cynomolgi [21]): 1
CCCCCCCOc1c(OC)cc(NC(C)CCCN)c2nccc(C)c12 (stereo unspecified)	5				5			1	0	7.9	5	3	4	Cures (Mus musculus [15]): 3; Cures (Mus musculus [22]): 2; Cures/no. of animals (Plasmodium cynomolgi [23]): Toxic; Cures/no. of animals (Plasmodium cynomolgi [24]): 4; Cures/no. of animals (Plasmodium cynomolgi [17]): 2
CCCCOCCOc1c(OC)cc(NC(C)CCCN)c2nccc(C)c12 (stereo unspecified)					4			3		3.3	4	3	2	Cures/no. of animals (Plasmodium cynomolgi [23]): Toxic; Toxic deaths (Mus musculus [26]): 4; Cures/no. of animals (Plasmodium cynomolgi [17]): 2; Delta MST (Mus musculus [27]): 4.3; Cures/no. of animals (Plasmodium cynomolgi [21]): 1; Cures/no. of animals (Plasmodium cynomolgi [28]): 1
CCCCCCOc1c(OC)cc(NC(C)CCCN)c2nc(C)ccc12 (stereo unspecified)	3	3	11.4		3	6	2.7		0				1	Cures/no. of animals (Plasmodium cynomolgi [29]): 1; Cures/no. of animals (Plasmodium cynomolgi [30]): 0
COc1cc(NC(C)CCCN)c2ncc(C)cc2c1 (stereo unspecified)	5			7.5	5	5.7		2	0					Cures/no. of animals (Plasmodium cynomolgi [12]): 2; Toxic deaths (Mus musculus [26]): 1; Cures/no. of animals (Plasmodium cynomolgi [14]): 0
CCCCOc1c(OC)cc(NC(C)CCCN)c2ncccc12 (stereo unspecified)	5			6.7		6.5	4.1	3						Cures/no. of animals (Plasmodium cynomolgi [23]): Toxic; Cures/no. of animals (Plasmodium cynomolgi [4]): 2; Cures/no. of animals (Plasmodium cynomolgi [31]): 2; Toxic deaths (Mus musculus [26]): 2
COCCCCCCOc1c(OC)cc(NC(C)CCCN)c2nccc(C)c12 (stereo unspecified)	5							5	0	6.9	2	3	2	Cures (Mus musculus [15]): 1; Cures/no. of animals (Plasmodium cynomolgi [32]): 0; Cures/no. of animals (Plasmodium cynomolgi [4]): 2; Toxic deaths (Mus musculus [18]): 3
COc1cc(NC(C)CCCN)c2nccc(C)c2c1OC (stereo unspecified)	5		8.9	7.1	4	5.7		1						Cures (Plasmodium cynomolgi [33]): 11; Cures (Plasmodium cynomolgi [34]): 3; Cures (Plasmodium cynomolgi [35]): 1
CCCCCCOc1c(OC)cc(NC(C)CCCN)c2ncccc12 (stereo unspecified)	1	1		6.5		3.7								Cures (Mus musculus [22]): 1; Cures/no. of animals (Plasmodium cynomolgi [36]): 1; Delta MST (Mus musculus [37]): 0.1; Cures/no. of animals (Plasmodium cynomolgi [38]): 3; Cures/no. of animals (Plasmodium cynomolgi [14]): 0
CCCCCCCCCCOc1c(OC)cc(NC(C)CCCN)c2nccc(C)c12 (stereo unspecified)		4					1.8				2		3	Cures (Mus musculus [22]): 4; Cures (Mus musculus [39]): 5; Cures/no. of animals (Plasmodium cynomolgi [36]): 1; Cures/no. of animals (Plasmodium cynomolgi [40]): 0; Cures/no. of animals (Plasmodium cynomolgi [30]): 0; Cures (Mus musculus [41]): 4
